Some results are limits rather than exact numbers.

The test system of one test is MDA-MB-435 (human). The test can be described thus: Cytotoxicity against breast MDA-MB-435 cell line.
The test system of a further test is HOP-62. The test can be described thus: Cytotoxicity against lung HOP-62 cell line. The settings on record: Homo sapiens. The format is functional. The method, boiled down: (§1)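 Tested in the 60 human cancer cell line panel, after a preliminary one-dose screen in three cell lines. The value is the molar concentration giving 50% growth inhibition (GI50), reported as log GI50 for each cell line.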

Another test concerns SN12C. The test is described as follows: Cytotoxicity against renal SN12C cell line. In kind it is functional. The settings on record: Homo sapiens. The method, boiled down:
as §1

In test [1] the test system is Panel (Carcinoma cell lines). The test can be described thus: Mean graph midpoint for growth inhibition of all human cancer cell lines. In kind it is functional. The procedure, abridged: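 Mean graph midpoint: the average GI50 (molar) over all human cancer cell lines successfully tested in the 60 cell line panel, expressed as log GI50.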
A further test concerns HCT-116. The test is described as follows: Cytotoxicity against colon HCT116 cell line. In kind it is functional. The settings on record: Homo sapiens. The method, boiled down: as §1
The test system of another test is DU-145. The test can be described thus: Cytotoxicity against prostate DU-145 cell line. The settings on record: Homo sapiens. In kind it is functional. The procedure, abridged: as §1
The test system of a further test is SF-539. The test can be described thus: Cytotoxicity against CNS SF-539 cell line. The settings on record: Homo sapiens. In kind it is functional. The procedure, abridged: as §1
The subject of the next test is OVCAR-3. The test is described as follows: Cytotoxicity against ovarian OVCAR-3 cell line. The settings on record: Homo sapiens. The format is functional. The method, boiled down: as §1
A further test concerns UACC-62. The test is described as follows: Cytotoxicity against melanoma UACC-62 cell line. In kind it is functional. The settings on record: Homo sapiens. The method, boiled down:
as §1

The next test concerns OVCAR-4. The test is described as follows: Cytotoxicity against […] OVCAR-4 cell line. The format is functional. The settings on record: Homo sapiens. The method, boiled down:
as §1

A further test deals with NCI-H322M. The test is described as follows: Cytotoxicity against lung […] cell line. In kind it is functional. The settings on record: Homo sapiens. The procedure, abridged:
as §1

Another test deals with SR. The test can be described thus: Cytotoxicity against leukemia SR cell line. The format is functional. The settings on record: Homo sapiens. The procedure, abridged:
as §1

The test system of another test is SNB-75. The test can be described thus: Cytotoxicity against prostate CNS SNB-75 cell line. In kind it is functional. The settings on record: Homo sapiens. The method, boiled down:
as §1

[2] abbreviates: in the assay text read “CNS” for “prostate CNS”.

Broadly, the GI50 is the concentration at which growth is held to half of that of the control. Low values mean more potent growth inhibition, high ones less potent growth inhibition. For the molecule `COc1cc([C@@H]2c3cc4c(cc3[C@H]3OC[C@@H]2[C@@H]3CO)OCO4)cc(OC)c1OC`, the GI50 was 6.76 µM with MDA-MB-435 (human); 47.9 µM in the test on HOP-62; 58.9 µM in the test with SN12C; 32.4 µM in [1]; 30.2 µM in the test on HCT-116; 30.2 µM in the test on DU-145. Also, the figures for the GI50 in the test with SF-539, in the test with OVCAR-3 and with UACC-62 were 17.8 µM, 24 µM and 18.2 µM, respectively.

Turning to `COc1cc2c(cc1OC)[C@]1(c3cc(OC)c(OC)c(OC)c3)OC[C@H](C2)[C@@H]1CO`, the GI50 in the test on OVCAR-4 is 77.6 µM; in the test with MDA-MB-435 (human), 6.76 µM; with NCI-H322M, 43.7 µM; in the test on HOP-62, 47.9 µM; in the test on SN12C, 58.9 µM; in test [1], 47.9 µM. Further, the GI50 in the test with HCT-116 is 30.2 µM; in the test on DU-145, 30.2 µM; in the test on SR, 44.7 µM; with SF-539 it was 17.8 µM; in the test on OVCAR-3 it was 24 µM; with UACC-62 it was 63.1 µM.

For the molecule `COc1cc([C@]23OC[C@H](Cc4cc5c(cc42)OCO5)[C@@H]3C)cc(OC)c1OC`, the GI50 in the test with OVCAR-4 is 0.38 µM; in the test on SNB-75, 0.38 µM; with NCI-H322M, 2.14 µM; in the test with HOP-62, 0.794 µM; in the test on SN12C it was 5.37 µM; in test [1] it was 0.851 µM. Moreover, the GI50 with HCT-116 is 0.437 µM; with DU-145 it was 0.479 µM; in the test with SR it was 0.148 µM; in the test on OVCAR-3, 0.186 µM; in the test on UACC-62 it was 0.407 µM.

With `COc1ccc(C23OCC24C2COC(c5cc(OC)c(OC)cc53)C24)cc1OC` (stereo unspecified), the GI50 (in the test with MDA-MB-435 (human); with HOP-62; in test [1]; in the test with HCT-116; in the test on DU-145; with SF-539) was more than 100 µM throughout. The GI50 in the test on OVCAR-3 and in the test on UACC-62 was more than 100 µM throughout.

`COc1cc([C@]23OC[C@H](Cc4cc5c(cc42)OCO5)[C@H]3COC(C)=O)cc(OC)c1OC`: the GI50 with MDA-MB-435 (human) was 1.86 µM; in the test with HOP-62, 25.1 µM; in the test on SN12C it was 25.7 µM; in test [1], 12.3 µM; with HCT-116, 13.8 µM; in the test on SF-539 it was 19.1 µM. In addition, the concentration for 50% growth inhibition (GI50) in the test with UACC-62 was 10 µM.

In turn, `COc1cc2c(cc1OC)[C@@H]1OC[C@H]([C@@H]2c2cc(OC)c(OC)c(OC)c2)[C@@H]1CO` showed a GI50 in test [1] of more than 100 µM.

Take `COc1ccc([C@]23OC[C@H](Cc4cc(OC)c(OC)cc42)[C@@H]3C)cc1OC`: the GI50 in the test on HOP-62 is 2.4 µM; in the test with SN12C, 12 µM; in test [1], 3.8 µM; in the test with HCT-116 it was 2.75 µM; in the test on DU-145, 3.89 µM; in the test on SF-539, 1.95 µM. Moreover, the GI50 in the test on OVCAR-3 was 2.4 µM; in the test on UACC-62, 6.92 µM.

In the case of `COc1cc2c(c(OC)c1OC)OC[C@H]1[C@H](CO)Cc3cc4c(cc3[C@@H]21)OCO4`, the GI50 in the test on OVCAR-4 is 39.8 µM; in the test with SNB-75 (setting [2]), 42.7 µM; with MDA-MB-435 (human), 19.1 µM; in the test on NCI-H322M, 47.9 µM; with HOP-62, 52.5 µM; in the test with SN12C it was 44.7 µM. In addition, the GI50 in test [1] is 30.9 µM; in the test on HCT-116, 30.2 µM; in the test on DU-145, 37.2 µM; in the test on SR it was 5.13 µM; in the test with SF-539 it was 20.9 µM; in the test on OVCAR-3, 25.1 µM. In addition, in the test on UACC-62, halving of growth (GI50) required 25.7 µM.

Take `COc1cc2c(cc1OC)[C@H]1c3cc(OC)c(OC)c(OC)c3OC[C@H]1[C@H](CO)C2`: the GI50 in the test on OVCAR-4 was 1.95 µM; with SNB-75 (setting [2]) it was 3.63 µM; in the test with MDA-MB-435 (human), 18.2 µM; with NCI-H322M, 8.71 µM; with HOP-62, 60.3 µM; with SN12C it was 25.1 µM. Also, the GI50 in test [1] is 20 µM; in the test on HCT-116 it was 22.4 µM; in the test on DU-145 it was 22.9 µM; in the test on SR, 18.2 µM; with SF-539, 24.5 µM; in the test with OVCAR-3, 15.1 µM. For the same molecule, growth with UACC-62 was halved (GI50) at 20 µM.

On to `COc1cc(C23OCC24C2COC(c5cc6c(cc53)OCO6)C24)cc(OC)c1OC` (stereo unspecified), for which the GI50 was less than 0.01 µM in the test on MDA-MB-435 (human); less than 0.01 µM with HOP-62; 0.0182 µM in test [1]; less than 0.01 µM in the test with HCT-116; less than 0.01 µM with DU-145; less than 0.01 µM with SF-539. Also, the GI50 in the test on OVCAR-3 and in the test on UACC-62 was less than 0.01 µM in each case.

`COc1cc([C@]23OC[C@H](Cc4cc5c(cc42)OCO5)[C@@H]3CO)cc(OC)c1OC`: the GI50 in the test with OVCAR-4 was 23.4 µM; in the test on SNB-75 (setting [2]) it was 2.69 µM; in the test with MDA-MB-435 (human) it was 0.295 µM; in the test with NCI-H322M, 6.17 µM; with HOP-62, 4.37 µM; in test [1], 4.07 µM. Besides, the GI50 in the test on HCT-116 is 2.88 µM; with DU-145, 2.63 µM; in the test on SR, 0.589 µM; with SF-539 it was 2.51 µM; with OVCAR-3, 1.45 µM; with UACC-62, 4.27 µM.

With `COc1cc([C@]23OC[C@H](Cc4cc5c(cc42)OCO5)[C@@H]3COC(C)=O)cc(OC)c1OC`, the GI50 with OVCAR-4 is 4.27 µM; in the test with SNB-75 (setting [2]) it was 2 µM; in the test with MDA-MB-435 (human) it was 0.468 µM; in the test with NCI-H322M, 4.37 µM; with HOP-62, 4.27 µM; in the test with SN12C it was 5.01 µM. Also, the GI50 in [1] was 3.89 µM; in the test with HCT-116 it was 2.34 µM; with DU-145, 4.57 µM; in the test on SR, 0.759 µM; in the test with SF-539 it was 1.74 µM; with OVCAR-3, 2.14 µM. The molecule further had a GI50 in the test on UACC-62 of 2.95 µM.

`COc1cc([C@@H]2c3cc4c(cc3[C@@H]3OC[C@H]2[C@@H]3CO)OCO4)cc(OC)c1OC`: the GI50 in the test with MDA-MB-435 (human) is 3.89 µM; in the test on HOP-62, 19.1 µM; in the test with SN12C, 31.6 µM; in test [1] it was 23.4 µM; in the test on HCT-116, 29.5 µM; in the test on DU-145, 39.8 µM. Besides, the GI50 with SF-539 is 15.5 µM; in the test with OVCAR-3 it was 14.5 µM; in the test on UACC-62, 26.9 µM.

On to `COc1cc2c(c(OC)c1OC)OC[C@@H]1[C@H]2c2cc3c(cc2C[C@H]1C)OCO3`, for which the GI50 was 37.2 µM in the test on OVCAR-4; 12.3 µM in the test with SNB-75 (setting [2]); 11.5 µM in the test with MDA-MB-435 (human); more than 75.9 µM with NCI-H322M; more than 75.9 µM in the test on HOP-62; more than 75.9 µM with SN12C. The GI50 was 38 µM in test [1]; 31.6 µM in the test on HCT-116; more than 75.9 µM with DU-145; 19.1 µM in the test on SR; 20.9 µM in the test with SF-539; 33.1 µM in the test with OVCAR-3. This molecule also gave a GI50 in the test with UACC-62 of 30.2 µM.

As for `COc1cc([C@]23OC[C@H](Cc4cc5c(cc42)OCO5)[C@H]3CO)cc(OC)c1OC`, the GI50 is 7.41 µM in the test with MDA-MB-435 (human); 0.219 µM with HOP-62; 4.79 µM with SN12C; 10.5 µM in test [1]; 0.0437 µM in the test with HCT-116; 4.47 µM in the test with DU-145. Moreover, the GI50 in the test on SF-539 was 3.89 µM; in the test on OVCAR-3, 0.182 µM; in the test on UACC-62 it was 0.0776 µM.

On to `COc1cc2c(cc1OC)C1(c3cc(OC)c(OC)c(OC)c3)OCC13C1COC2C13` (stereo unspecified), for which the GI50 in the test on MDA-MB-435 (human) is 19.5 µM; with HOP-62, 70.8 µM; in the test on SN12C, 34.7 µM; in test [1], 41.7 µM; with HCT-116, 28.2 µM; in the test on DU-145, 29.5 µM. The GI50 with SF-539 is 31.6 µM; with OVCAR-3, 30.2 µM; in the test on UACC-62, 69.2 µM.

For `COc1cc2c(c(OC)c1OC)OC[C@H]1[C@H](COC(C)=O)Cc3cc4c(cc3[C@@H]21)OCO4`, the GI50 is 47.9 µM in the test on OVCAR-4; 39.8 µM in the test on MDA-MB-435 (human); 67.6 µM in the test with HOP-62; 40.7 µM in the test on SN12C; 40.7 µM in test [1]; 61.7 µM in the test on HCT-116. Besides, the GI50 in the test with DU-145 was 70.8 µM; with SR, 21.9 µM; in the test with SF-539 it was 57.5 µM; in the test with OVCAR-3, 56.2 µM; in the test with UACC-62 it was 31.6 µM.

(Values after ChEMBL document CHEMBL1136739, “Modes of methyleneoxy bridging and their effect on tetrahydronaphthalene lignan cytotoxicity” (2003).)
